From PubChem
The list is not random: actives were taken first. Their share in the collection is about 2.1%.
STEP inh: STEP (human) phosphatase inhibition; inhibition, % at 20 µM; P54829; 0.25% of 360,000 active; recombinant STEP, OMFP fluorogenic substrate, fluorescence; AID 588621;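 active = inhibition at 20 µM, scaled per plate between control wells, above about 37%, limit read from the data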;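 also: 0% = DMSO with enzyme and substrate and 100% = substrate only without enzyme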
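Material: STEP (striatal-enriched tyrosine phosphatase) enzyme, cell-free | Medium: 50 mM Bis-Tris pH 6.0 with 2.5 mM DTT and 0.005% Tween 20 | Read-out: Percent inhibition scaled to no-enzyme and uninhibited-enzyme controls, plate-pattern corrected | Signal: Fluorescence read at 480 nm ex / 540 nm em | Times: 20 min reaction, room temperature, in the dark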
DNMT1 inh: blocks human DNA methyltransferase DNMT1. DNMT1 molecular beacon, Hinp1I cleavage, fluorescence. inhibition (reported as % activation of signal), % at 10 µM. 0.83% of 360,000 active; in the data active = inhibition above about 50%
Scp-1 inhibitor: Scp-1 (human) phosphatase inhibition; inhibition, % at 20 µM; Q9GZU7; 0.88% of 340,000 active; Recombinant Scp1, phosphopeptide, malachite green phosphate absorbance;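 active = inhibition above about 50% at 20 µM, limit read from the data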;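 also: plate controls were DMSO wells with enzyme for no effect and wells lacking enzyme for full effect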
Target sequence (Q9GZU7 76-261 limits assumed): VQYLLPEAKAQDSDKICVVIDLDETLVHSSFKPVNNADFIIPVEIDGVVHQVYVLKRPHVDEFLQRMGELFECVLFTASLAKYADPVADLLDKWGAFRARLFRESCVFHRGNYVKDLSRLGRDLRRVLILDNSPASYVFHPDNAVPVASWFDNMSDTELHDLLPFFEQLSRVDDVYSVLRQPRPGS
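Assay system: SCP-1 catalytic fragment, aa 76-261 | Buffer or medium: Tris acetate buffer pH 5.5 with MgCl2 and Tween-20 | Compound: One concentration, 20 µM, with 1.0% DMSO | Also added: Phospho 17-mer peptide substrate | Signal: Absorbance at 630 nm | Incubation: 45 min enzyme reaction at room temperature | Measure: % inhibition of SCP-1 phosphate liberation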
LMPTP block: LMPTP (human) inhibition; 0.22% of 360,000 active; AID 651560; inhibition, % at 20 µM; P24666; recombinant LMPTP-A, OMFP fluorogenic substrate, fluorescence intensity;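 active = compounds that cut the enzyme signal by at least half of the control window in the single-dose screen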;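 also: plate controls were DMSO wells with enzyme plus substrate for no effect and substrate without enzyme for full effect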
Target sequence (P24666 whole entry, looked up): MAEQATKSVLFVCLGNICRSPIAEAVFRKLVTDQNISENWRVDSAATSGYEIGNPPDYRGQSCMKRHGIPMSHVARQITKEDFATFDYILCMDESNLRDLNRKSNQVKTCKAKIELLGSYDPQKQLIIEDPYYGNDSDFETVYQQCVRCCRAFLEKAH
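Test system – LMPTP-A enzyme · Amount – LMPTP-A at 0.625 nM final in the reaction · Buffer or medium – Bis-Tris pH 6.0, DTT, detergent · Reagent – OMFP 400 µM · Doses – single 20 µM dose · Schedule – reaction 50 min, room temperature, dark · Detection – fluorescence intensity of OMFP turnover product · Evaluation – percent inhibition versus substrate-only and uninhibited controls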
SUMO1-SIM PPI: modulators of human SUMO1-mediated protein-protein interactions. P63165. SUMO1 binding to a labelled peptide, TR-FRET, 1 h. inhibition, % at 20 µM. 0.33% of 360,000 active; in the data active = inhibition above about 37%
Target sequence (P63165 whole entry, looked up): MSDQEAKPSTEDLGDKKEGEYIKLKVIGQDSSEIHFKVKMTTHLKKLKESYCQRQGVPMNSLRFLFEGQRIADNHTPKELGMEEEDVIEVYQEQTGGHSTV
GRK2 inh: human GRK2 inhibition via aptamer displacement. P25098. bead flow cytometry, FAM-aptamer displacement from GRK2. inhibition of aptamer binding, % at 10 µM. 0.59% of 330,000 active. AID 488847;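 active = inhibition of aptamer binding above 40%, roughly 3 SD of noise, on plates passing a quality check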;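 also: median bead fluorescence of bound FAM aptamer so fluorescent compounds give negative values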
DNMT1 confirm: DNMT1 inhibition confirmation, single concentration; 8% of 2,300 active; DNMT1 molecular beacon HinP1I cleavage, fluorescence; shares compounds with DNMT1 inh; inhibition, % at 10 µM;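 active = average inhibition of at least 30% in the single-concentration confirmation test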
DNMT1 interf: shows spectral interference in the DNMT1 beacon assay | shares compounds with DNMT1 inh | DNMT1 molecular beacon spectral interference counterscreen, fluorescence 485/520 | activation (fluorescence interference), % at 10 µM | 1% of 2,300 active | AID 602387;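 active = activation of at least 30% at 10 µM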;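 also: DNMT1 catalytic domain with a HinP1I cleavage step and a FAM/dabcyl DNA beacon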
* hit, by the source's call; . = no result shown.

SMILES	STEP inh	DNMT1 inh	Scp-1 inhibitor	LMPTP block	SUMO1-SIM PPI	GRK2 inh	DNMT1 confirm	DNMT1 interf
c1ccc(Cn2c(SCc3nc4ccccc4s3)nnc2-c2ccco2)cc1	10.9	103.5*	25.7	36.7	36.5	4.0	1.1	6.0
COc1ccc(Cl)cc1-c1cc(C(=O)Nc2ccc(C)c(NS(C)(=O)=O)c2)[nH]n1	-0.7	-0.1	.	0.1	9.6	.	.	.
O=C(Nc1sc2c(c1C(=O)O)CCCCC2)c1ccccc1	3.8	-2.0	-5.5	-0.8	2.4	1.0	.	.
COc1ccc(NC(=O)/C=C/c2ccc(Br)o2)cn1	1.0	50.5*	11.2	13.6	-6.8	7.0	-1.4	0.5
CCNc1ccc(Br)cc(C(=O)/C=C/c2ccc(Cl)cc2Cl)c1=O	11.3	70.1*	-2.2	16.9	12.5	7.0	2.5	5.3
CSCCC(c1nc2ccccc2[nH]1)n1c(-c2ccc3ncccc3c2)nc2ccccc21 (stereo not given)	.	.	.	2.2	-2.8	.	.	.
CC1CC(O)C2C3(C)CCCC2(COC3=O)C12CCC1(CCOC1=O)O2 (stereo not given)	-0.3	4.0	.	-2.3	1.4	.	.	.
COc1ccc(C(CNS(=O)(=O)c2ccc(C)cc2)N2CCN(C)CC2)cc1 (stereo not given)	-3.0	0.6	-3.4	-0.7	-4.9	0.0	.	.
O=C(Nc1ccc2nc(-c3ccco3)c(-c3ccco3)nc2c1)N1CCN(c2ccccn2)CC1	5.4	93.0*	92.0*	87.4*	45.8*	8.0	0.4	-1.5
O=C(CCl)N1N=C(c2ccco2)CC1c1ccco1 (stereo not given)	15.9	87.5*	40.5	7.7	12.4	11.0	4.7	6.5
CNc1cccccc1=S	5.7	84.5*	9.7	58.1*	11.7	8.0	-0.5	4.5
COC(=O)c1ccc(NC(=O)CCS(=O)(=O)c2ccc3c(c2)NC(=O)C(C)S3)cc1 (stereo not given)	0.0	-1.2	1.1	0.9	5.9	6.0	.	.
Cc1cccc(NC(=O)/C(=C\c2ccc([N+](=O)[O-])o2)NC(=O)c2ccc(Cl)cc2)c1	6.7	85.3*	45.1	8.8	-13.3	8.0	-1.1	2.8
C/C=C/C=C/C(=O)N1CC2(CC(c3cccc(NC(=O)CCCCC)c3)=NO2)C[C@H]1C(N)=O (stereo not given in full)	-2.0	65.8*	2.7	-0.5	2.2	4.0	4.5	0.7
CC(=O)OCCc1c2ccccc2c(CCCN(C)C)c2ccccc12	0.5	51.5*	-9.8	2.9	-46.0	0.0	3.1	1.9
NC1=NC[C@@H](Cc2ccc(O)cc2)N1CCC12CC3CC(CC(C3)C1)C2	-0.2	57.6*	4.0	0.3	2.3	0.0	0.1	-0.9
CCCCN(C=O)c1c(CC)nc2ccc(C(=O)NCCc3ccccn3)cn12	0.2	-0.8	.	-0.5	1.6	.	.	.
CCN(CC)c1ccc(S(=O)(=O)N2CCOCC2)cc1NC(=O)CN1CCN(Cc2ccccc2)CC1	2.9	57.6*	-9.0	-1.5	2.8	1.0	0.2	4.0
O=c1oc(/C=C/c2ccco2)nc2sc3c(c12)CCC3	2.2	108.2*	10.8	3.2	9.6	1.0	6.1	8.2
Cc1nn(C)c(C)c1N1C(=O)c2cccc3c(Br)ccc(c23)C1=O	0.6	3.6	0.8	-0.8	-27.7	0.0	.	.
CC1(C)OC2CC3C4CC=C5CC(O)CCC5(C)C4CCC3(C)C2(C(=O)CO)O1 (stereo not given)	-0.3	66.5*	-3.8	4.2	-3.2	.	1.6	3.5
CN(c1cccc(NC(=O)c2ccc(N(C)S(=O)(=O)c3ccccc3)cc2)c1)S(C)(=O)=O	0.1	-8.4	-15.4	1.5	-3.2	2.0	.	.
Cc1c(C)c2ccc(OCC(=O)Nc3ccccn3)c(C)c2oc1=O	-3.3	1.3	-2.4	-1.0	-9.9	1.0	.	.
CCn1cnc2cc(NCc3ccc(C)cc3)ccc21	-1.2	-0.8	-10.7	-0.4	-2.1	2.0	.	.
CCOc1ccc(-c2nnc3sc(COc4ccc(Cl)cc4)nn23)cc1	1.1	58.2*	-3.2	10.7	-2.2	0.0	10.6	2.5
SMILES	STEP inh	DNMT1 inh	Scp-1 inhibitor	LMPTP block	SUMO1-SIM PPI	GRK2 inh	DNMT1 confirm	DNMT1 interf
COC(=O)[C@@]12C[C@@H](CC(=O)NCCC(C)C)C(=O)N(Cc3ccccc3)C1=CCC(C)(C)C2	.	.	.	0.0	1.4	.	.	.
O=C(NC(=S)NC1CCSC1=O)c1ccccc1Cl (stereo not given)	3.9	3.0	-4.9	-1.1	3.2	1.0	.	.
Cc1cc(NC(=O)c2ccc(C)o2)no1	-2.3	2.7	-4.2	-2.2	-3.4	3.0	.	.
O=C(O)C1=CCC(c2ccc(Cl)c(Cl)c2)N(S(=O)(=O)c2ccc(F)cc2)C1c1cccc(F)c1 (stereo not given)	.	.	.	-0.1	13.1	.	.	.
COc1ccc(S(=O)(=O)NCc2cccnc2)cc1OC	-0.2	56.2*	-5.0	-1.1	0.9	0.0	1.3	0.5
COc1ccc([C@H]2N[C@]3(CCCN(Cc4ccc(C)cc4)C3=O)[C@H]3C(=O)N(Cc4ccccc4)C(=O)[C@@H]23)cc1	1.5	0.8	.	-0.9	3.2	.	.	.
Cc1ccc(-c2nc(NC(=O)CSc3ncn[nH]3)ns2)cc1	2.6	25.1	-10.7	-1.0	-10.3	0.0	.	.
CCC1CCc2sc(C(=O)NNC(=O)c3ccncc3)cc2C1 (stereo not given)	-1.0	88.2*	-3.8	0.3	4.0	2.0	5.4	6.2
Cc1cc(C)n(-c2nc(NCCO)c3c4c(sc3n2)CCCC4)n1	-1.7	2.2	-8.5	-1.8	-0.4	9.0	.	.
Cc1cccc(-c2cc3c(N=O)c4ccccc4c-3n[nH]2)c1	0.9	8.5	2.7	0.8	-0.4	0.0	.	.
CCn1cc(Br)c(C(=O)Nc2sc3c(c2C(N)=O)CCCC3)n1	2.2	68.0*	-7.2	8.7	4.2	0.0	2.0	-2.9
O=C(NCC1CCCO1)c1ccc(Br)c(S(=O)(=O)N2CCOCC2)c1 (stereo not given)	0.1	4.0	3.6	-0.2	0.1	0.0	.	.
Cc1ccc(NC(=O)c2ccc(NC(=O)c3ccccc3)cc2)cc1C	-1.7	57.2*	-7.8	4.8	19.0	0.0	4.5	5.3
CC1(C(=O)NS(=O)(=O)C2CC2)CCCN(C(=O)c2ccc(F)c(Cl)c2)C1 (stereo not given)	0.4	0.1	.	-1.7	8.2	.	.	.
CCOC(=O)c1ccc(NC(=O)Nc2nncs2)cc1	-1.3	-2.8	.	-4.8	11.3	.	.	.
